Measurements from ChEMBL document CHEMBL3232915, “Discovery, optimization, and characterization of novel D2 dopamine receptor selective antagonists” (J Med Chem, 2014).
Blank lines part the entries; values can stand above or below the compound they belong to.

Columns and labels:
D(2) dopamine receptor [1] = target: T1, D(2) dopamine receptor (Homo sapiens, UniProt P14416); experiment: Antagonist activity at D2 receptor (unknown origin) expressed in Flp-In TREx 293 cells coexpressing chimeric Gqi5 protein assessed as calcium accumulation by Fluo-8AM dye based fluorescence analysis; format: functional, cell-based
D(3) dopamine receptor [2] = target: T2, D(3) dopamine receptor (Homo sapiens, UniProt P35462); experiment: Displacement of [3H]methylspiperone from human D3 receptor expressed in HEK293 cell membrane after 90 mins by scintillation counting analysis; format: cell membranes
D(3) dopamine receptor [3] = target: T2, D(3) dopamine receptor; experiment: Antagonist activity at ProLink-tagged D3 receptor (unknown origin) expressed in CHO cells assessed as inhibition of dopamine-stimulated beta-arrestin binding treated for 90 mins prior to dopamine challenge by PathHunter DiscoveRx assay; format: cell-based
D(2) dopamine receptor [4] = target: T1, D(2) dopamine receptor; experiment: Antagonist activity at ProLink-tagged D2 receptor (unknown origin) expressed in CHO cells assessed as inhibition of dopamine-stimulated beta-arrestin binding treated for 90 mins prior to dopamine challenge by PathHunter DiscoveRx assay; format: cell-based
D(2) dopamine receptor [5] = target: T1, D(2) dopamine receptor; experiment: Displacement of [3H]methylspiperone from human D2L receptor expressed in HEK cell membrane after 90 mins by scintillation counting analysis; format: cell membranes, HEK293
Plasma [6] = experiment: Stability of the compound in human plasma assessed as compound remaining after 2 hrs; format: ADME, cell-free
[7] = Aqueous kinetic solubility of the compound in PBS buffer; format: physicochemical
Plasma [8] = experiment: Stability of the compound in mouse plasma assessed as compound remaining after 2 hrs; format: ADME, cell-free
Liver = experiment: Intrinsic half-life in mouse liver microsomes; format: ADME
Brain = experiment: Cmax in C57BL/6 mouse brain at 30 mg/kg, ip administered as single dose measured within 15 mins after drug challenge; format: ADME, organism-based; parameters: dose 30 mg/kg, route intraperitoneal; settings: in vivo, 0.25 h
Procedure, shortened: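 Male C57BL/6 mice (N = 3) got a single 30 mg/kg ip dose in 10% NMP + 20% PEG 400 + 70% of 25% HP-β-CD in water. Plasma and brain concentration–time profiles were measured.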

Caco-2 [9] = experiment: Apparent permeability from basolateral to apical side in human Caco2 cells; format: ADME, cell-based
Caco-2 [10] = experiment: Apparent permeability from apical to basolateral side in human Caco2 cells; format: ADME, cell-based
HEK293 = experiment: Ratio of Ki for human D3 receptor expressed in HEK293 cell membrane to Ki for human D2L receptor expressed in HEK cell membrane; format: cell-based
Procedure, shortened: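 Competition binding with [3H]methylspiperone on membranes from stable HEK cells. […] Incubation 90 min at room temperature in EBSS with sodium metabisulfite, nonspecific binding with 4 µM (+)-butaclamol, then GF/C filtration and scintillation counting. Ki from IC50 via Cheng–Prusoff.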

CHO = experiment: Ratio of AC50 for ProLink-tagged D3 receptor (unknown origin) expressed in CHO cells to AC50 for ProLink-tagged D2 receptor (unknown origin) expressed in CHO cells by beta-arrestin assay; format: cell-based; settings: Homo sapiens

T1 sequence (P14416 whole entry): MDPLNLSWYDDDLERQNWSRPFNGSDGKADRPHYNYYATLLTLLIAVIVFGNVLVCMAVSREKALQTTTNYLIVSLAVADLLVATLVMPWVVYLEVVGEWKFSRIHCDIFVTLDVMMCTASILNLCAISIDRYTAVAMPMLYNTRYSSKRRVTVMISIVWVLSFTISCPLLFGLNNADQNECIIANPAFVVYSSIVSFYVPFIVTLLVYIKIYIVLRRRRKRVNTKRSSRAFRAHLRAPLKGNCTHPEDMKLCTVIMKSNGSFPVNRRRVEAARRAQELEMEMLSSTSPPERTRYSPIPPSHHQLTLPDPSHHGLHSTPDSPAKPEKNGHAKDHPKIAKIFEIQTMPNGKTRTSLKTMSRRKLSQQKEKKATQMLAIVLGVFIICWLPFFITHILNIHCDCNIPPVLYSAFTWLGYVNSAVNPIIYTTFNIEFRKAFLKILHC
T2 sequence (P35462 whole entry): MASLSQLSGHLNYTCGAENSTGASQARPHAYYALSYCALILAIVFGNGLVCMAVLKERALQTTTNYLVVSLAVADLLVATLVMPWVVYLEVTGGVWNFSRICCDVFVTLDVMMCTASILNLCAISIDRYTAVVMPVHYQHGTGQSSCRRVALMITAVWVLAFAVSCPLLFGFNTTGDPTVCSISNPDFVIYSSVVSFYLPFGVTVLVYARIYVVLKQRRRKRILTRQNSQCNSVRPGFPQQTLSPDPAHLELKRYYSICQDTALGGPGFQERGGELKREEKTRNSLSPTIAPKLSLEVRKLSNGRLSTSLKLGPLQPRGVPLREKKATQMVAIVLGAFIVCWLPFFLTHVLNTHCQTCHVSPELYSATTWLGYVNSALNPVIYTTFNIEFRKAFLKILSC

AC50 (D(2) dopamine receptor [1]): 353 nM
SMILES: CN1C(=O)c2ccccc2[S+]([O-])c2ccc(C(=O)NCc3ccc(F)cc3)cc21 (racemic)

AC50 (D(2) dopamine receptor [1]): 1770 nM
SMILES: CCN1C(=O)c2ccccc2[S+]([O-])c2ccc(C(=O)NCc3cc(OC)c(OC)c(OC)c3)cc21 (racemic)

Ki (D(3) dopamine receptor [2]): 0.35 µM | AC50 (D(3) dopamine receptor [3]): 4.57 µM | AC50 (D(2) dopamine receptor [4]): 363 nM | AC50 (D(2) dopamine receptor [1]): 70 nM | Ki (D(2) dopamine receptor [5]): 210 nM
SMILES: CN1C(=O)c2ccccc2[S@+]([O-])c2ccc(C(=O)NCCN3CCCC3)cc21
Ratio Ki (HEK293): 1.7 | Ratio (CHO): 12.6

AC50 (D(2) dopamine receptor [1]): 141 nM
SMILES: CN1C(=O)c2ccccc2[S+]([O-])c2ccc(C(=O)NCc3ccc(Cl)cc3)cc21 (racemic)

AC50 (D(2) dopamine receptor [1]): 223 nM
SMILES: CCN1C(=O)c2ccccc2[S+]([O-])c2ccc(NC(=O)Cc3ccc(F)cc3)cc21 (racemic)

Ki (D(3) dopamine receptor [2]): 21 µM | AC50 (D(3) dopamine receptor [3]): 14.5 µM | AC50 (D(2) dopamine receptor [4]): 2890 nM | AC50 (D(2) dopamine receptor [1]): 445 nM | Ki (D(2) dopamine receptor [5]): 310 nM
SMILES: CN1C(=O)c2ccccc2[S@+]([O-])c2ccc(C(=O)NCc3cccnc3)cc21
Ratio Ki (HEK293): 70 | Ratio (CHO): 5

AC50 (D(2) dopamine receptor [1]): 353 nM
SMILES: CCN1C(=O)c2ccccc2[S+]([O-])c2ccc(C(=O)NCc3ccc(C(C)(C)C)cc3)cc21 (racemic)

AC50 (D(2) dopamine receptor [1]): 71 nM
SMILES: CN1C(=O)c2ccccc2[S+]([O-])c2ccc(C(=O)NCc3ccc(Br)cc3)cc21 (racemic)

AC50 (D(2) dopamine receptor [1]): 281 nM
SMILES: CN1C(=O)c2ccccc2[S+]([O-])c2ccc(C(=O)NCc3cccnc3)cc21 (racemic)

AC50 (D(2) dopamine receptor [1]): 89 nM
SMILES: CN1C(=O)c2ccccc2[S+]([O-])c2ccc(C(=O)NCCN3CCCC3)cc21 (racemic)

AC50 (D(2) dopamine receptor [1]): 887 nM
SMILES: CCN1C(=O)c2ccccc2[S+]([O-])c2ccc(C(=O)Nc3ccccc3)cc21 (racemic)

AC50 (D(2) dopamine receptor [1]): 89 nM
SMILES: CCN1C(=O)c2ccccc2[S+]([O-])c2ccc(C(=O)NCc3ccc(F)cc3)cc21 (racemic)

Ki (D(3) dopamine receptor [2]): 0.13 µM | AC50 (D(3) dopamine receptor [3]): 1.62 µM | AC50 (D(2) dopamine receptor [4]): 257 nM | AC50 (D(2) dopamine receptor [1]): 112 nM | Ki (D(2) dopamine receptor [5]): 23 nM
SMILES: CCN1C(=O)c2ccccc2[S@+]([O-])c2ccc(C(=O)NCc3ccc(C#N)cc3)cc21
Ratio Ki (HEK293): 5.7 | Ratio (CHO): 6.3

Continued, compound first:

SMILES: CN1C(=O)c2ccccc2[S@@+]([O-])c2ccc(C(=O)NCCc3cccs3)cc21
Ki (D(3) dopamine receptor [2]): > 50 µM | AC50 (D(3) dopamine receptor [3]): > 77 µM | AC50 (D(2) dopamine receptor [4]): > 77000 nM | AC50 (D(2) dopamine receptor [1]): > 77000 nM | Ki (D(2) dopamine receptor [5]): > 50000 nM

SMILES: CCN1C(=O)c2ccccc2[S+]([O-])c2ccc(C(=O)NCc3ccc(Cl)cc3)cc21 (racemic)
AC50 (D(2) dopamine receptor [1]): 509 nM

SMILES: CCN1C(=O)c2ccccc2Sc2ccc(C(=O)NCc3ccc(OC)cc3)cc21
AC50 (D(2) dopamine receptor [1]): 705 nM

SMILES: CCN1C(=O)c2ccccc2[S+]([O-])c2ccc(C(=O)NCc3ccc(C#N)cc3)cc21 (racemic)
AC50 (D(2) dopamine receptor [1]): 141 nM

SMILES: CN1C(=O)c2ccccc2[S@+]([O-])c2ccc(C(=O)NCCc3cccs3)cc21
Ki (D(3) dopamine receptor [2]): 4.1 µM | Stability (Plasma [6]): 98.4% | Kinetic_solubility [7]: 113.3 µM | Stability (Plasma [8]): 95.2% | t1/2 (Liver): 24.7 min | Cmax (Brain): 4.19 µmol/kg | Papp (Caco-2 [9]): 23.8 ×10⁻⁶ cm/s | Papp (Caco-2 [10]): 18.8 ×10⁻⁶ cm/s

SMILES: CCN1C(=O)c2ccccc2[S+]([O-])c2ccc(C(=O)NCc3cccc(OC)c3)cc21 (racemic)
AC50 (D(2) dopamine receptor [1]): 112 nM

SMILES: CCN1C(=O)c2ccccc2[S+]([O-])c2ccc(C(=O)NC(C)c3ccccc3)cc21 (racemic)
AC50 (D(2) dopamine receptor [1]): 560 nM

SMILES: CCN1C(=O)c2ccccc2[S+]([O-])c2ccc(NC(=O)Cc3ccc(OC)cc3)cc21 (racemic)
AC50 (D(2) dopamine receptor [1]): 705 nM

SMILES: CCN1C(=O)c2ccccc2[S+]([O-])c2ccc(C(=O)Nc3ccc(OC)cc3)cc21 (racemic)
AC50 (D(2) dopamine receptor [1]): 141 nM

SMILES: CCN1C(=O)c2ccccc2[S+]([O-])c2ccc(C(=O)NCc3ccc(SC)cc3)cc21 (racemic)
AC50 (D(2) dopamine receptor [1]): 223 nM

SMILES: COc1ccc(CNC(=O)c2cccc(N3C(=O)c4ccccc4C3=O)c2)cc1
AC50 (D(2) dopamine receptor [1]): > 77000 nM

SMILES: CN1C(=O)c2ccccc2[S+]([O-])c2ccc(C(=O)NCc3ccccn3)cc21 (racemic)
AC50 (D(2) dopamine receptor [1]): 11200 nM

SMILES: COc1ccc(CNC(=O)c2ccc3c(c2)C(=O)c2ccccc2C3=O)cc1
AC50 (D(2) dopamine receptor [1]): > 77000 nM

SMILES: CCCN1C(=O)c2ccccc2[S+]([O-])c2ccc(C(=O)NCc3ccc(OC)cc3)cc21 (racemic)
AC50 (D(2) dopamine receptor [1]): 705 nM
